Bioassay records: PubChem, Johns Hopkins Ion Channel Center
Rows were chosen to be rich in hits. Some 3.7% of all compounds tested hit in one or more screens of this group.
KCNK9 block: inhibitors of human KCNK9 two-pore domain potassium channel; HEK293 KCNK9, FluxOR thallium flux fluorescence; hits give low values; Q9NPC2; B-score at 10 µM; hit rate 1.2% among 310,000;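 active means ratio B-score over 3 SD below the library mean, with starting fluorescence within 5 SD of its mean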;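 further: negative B-score means less thallium flux so channel inhibition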
KCNQ1 inh: blocks the human KCNQ1 potassium channel. P51787. CHO-K1 KCNQ1, FluxOR thallium flux fluorescence; hits give high values. B-score at 10 µM. hit rate 1.3% among 310,000. AID 2642;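 active means compounds whose thallium flux B-score, printed positive for inhibition, exceeds three library SD while starting fluorescence stays within three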;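 further: channel opened by potassium depolarization with thallium stimulus after 20 min compound exposure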
KCNK3 inh: human KCNK3 channel inhibition, primary screen. CHO-KCNK3 thallium flux, FluxOR fluorescence; hits give low values. B-score at 10 µM. hit rate 0.84% among 340,000;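 active means B-score under library mean minus 4 SD, starting fluorescence ratio at most library mean plus 5 SD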;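 further: more negative B-score means stronger inhibition of thallium flux through KCNK3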
Target sequence (O14649 whole entry, looked up): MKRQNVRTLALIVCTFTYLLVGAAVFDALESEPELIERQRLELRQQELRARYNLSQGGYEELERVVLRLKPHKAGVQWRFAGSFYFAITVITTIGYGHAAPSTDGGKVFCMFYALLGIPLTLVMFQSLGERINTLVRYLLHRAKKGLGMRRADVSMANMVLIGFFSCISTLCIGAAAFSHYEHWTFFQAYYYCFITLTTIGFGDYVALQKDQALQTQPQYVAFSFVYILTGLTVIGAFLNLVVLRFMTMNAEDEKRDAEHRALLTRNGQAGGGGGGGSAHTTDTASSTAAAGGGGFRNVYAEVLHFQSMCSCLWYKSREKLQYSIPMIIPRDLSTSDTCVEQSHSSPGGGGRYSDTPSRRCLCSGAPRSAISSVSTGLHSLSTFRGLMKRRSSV
hERG rescue: compounds protecting human hERG from proarrhythmic drug block; Q12809; CHO-hERG, FluxOR thallium flux, dofetilide IC70 present; activation (rescue from dofetilide block), less the hit threshold, % at 10 µM; hit rate 0.51% among 310,000;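 active means activation above the mean of controls blocked by dofetilide plus 5 SD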;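 further: thallium influx through hERG after potassium depolarization seen as dye fluorescence rise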
KCNQ1 pot: potentiates or activates the human KCNQ1 potassium channel; hit rate 0.35% among 310,000; CHO-K1 KCNQ1, thallium flux FluxOR fluorescence; hits give high values; AID 2648; P51787; B-score at 10 µM;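 active means fluorescence ratio B-score, a plate-corrected score, at least three library SD, with initial intensity B-score within 5 SD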
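Assay system: CHO-K1 cells stably expressing KCNQ1; Medium: assay buffer with matched DMSO; Also added: K+/Tl+ depolarizing stimulus; Dosing: single dose; Timing: dye 90 min, compound 20 min, room temperature; Measured by: kinetic FluxOR thallium fluorescence, 10-s 1-Hz baseline, 110-s post-stimulus read; Read-out: peak-minus-minimum fluorescence over initial fluorescence, negative-control normalized, B-scored.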
Kir21 block: blocks the mouse Kir2.1 inward-rectifier potassium channel | B-score at 10 µM | P35561 | hit rate 0.85% among 310,000 | HEK293-Kir2.1, FluxOR thallium flux fluorescence; hits give low values | AID 1672;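 active means fluorescence ratio B-score at or below minus 3 SD of library scores, with starting-brightness B-score within 2 SD, cut at about -4.2 in these data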;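 further: channel flux triggered by added potassium and thallium sulfate stimulus; B-score of peak minus minimum fluorescence over baseline after thallium stimulus; more negative B-score means stronger Kir2.1 block with less thallium influx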
KCNK9 block conf: confirmation of human KCNK9 potassium channel inhibitors; shares compounds with KCNK9 block; HEK293 KCNK9 cells, FluxOR thallium flux fluorescence; inhibition, % at 10 µM; hit rate 43% among 4,900; AID 492992;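 active means thallium signal inhibited by more than 5 SD of the compound-free buffer control wells, on both duplicate plates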;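 further: 0% = assay buffer control wells without compound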
Kir21 sel: tests whether KCNK9 modulators also affect mouse Kir2.1; shares compounds with KCNK9 block; Kir2.1 cells, FluxOR thallium flux fluorescence; inhibition, % at 10 µM; hit rate 4% among 4,900; AID 492993;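 active means thallium signal drop more than 5 SD beyond the mean of the no-compound control wells, seen in both duplicate plates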;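 further: signal is fluorescence rise after thallium addition divided by baseline fluorescence; plate controls were assay buffer only for no effect and full block by chlorpromazine control for full effect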
HEK293 Tl ctr: second check of KCNK9 modulator effects in non-induced HEK293 cells; shares compounds with KCNK9 block; FluxOR thallium flux; inhibition, % at 10 µM; hit rate 40% among 4,900;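 active means thallium signal drop beyond 5 SD of the untreated control mean, on both duplicate plates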;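 further: plate controls were buffer only IC0 wells for no effect and SID17386958 at its maximal inhibitory level for full effect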
Active calls of the source: *; i = inactive; nt = no result shown.

SMILES	KCNK9 block	KCNQ1 inh	KCNK3 inh	hERG rescue	KCNQ1 pot	Kir21 block	KCNK9 block conf	Kir21 sel	HEK293 Tl ctr
O=C(c1ccccc1)c1ccc(OCCCCN2CCCCC2)cc1	i	i	i	0	i	-0.36	nt	nt	nt
O=c1[nH]c(-c2ccccc2)c(-c2ccccc2)nc1[N+](=O)[O-]	i	i	i	-2	i	1.6	nt	nt	nt
Clc1ccccc1OCCN1CCC(Cc2ccccc2)CC1	i	i	i	-12	i	-4.3	i	i	i
CN(CC(=O)Nc1ccc(Cl)cc1)C(=O)C1CCCC1	nt	nt	i	nt	nt	nt	nt	nt	nt
Cc1cc(C)n(NC(=S)NC2CCCC2)c(=O)c1C#N	i	i	i	-6	i	-0.26	nt	nt	nt
O=C(COC(=O)CN1C(=O)C2CCCCC2C1=O)Nc1c(Cl)cccc1Cl (stereo not drawn)	nt	nt	i	nt	nt	nt	nt	nt	nt
CCOC(=O)/C(=N\Nc1cc(C(F)(F)F)ccc1Cl)N(CC)CC	-13*	i	i	-5	i	-0.88	54%*	i	42%*
CC(C)Oc1ccc(CCC(=O)N/N=C/c2ccc3c(c2)OCO3)cc1	i	i	i	-6	i	1.5	nt	nt	nt
Nc1c(C(=O)CSc2nnc(Cc3ccccc3)o2)c(=O)[nH]c(=O)n1C1CC1	nt	nt	i	nt	nt	nt	nt	nt	nt
S=c1nc(NCCc2ccccc2Cl)c2ccccc2[nH]1	i	i	i	0	i	1.6	nt	nt	nt
CC(O)C1CCC2C3CCC4CC(O)CCC4(C)C3C(=O)CC12C (stereo not drawn)	nt	nt	i	nt	nt	nt	nt	nt	nt
Cc1ccc(S(=O)(=O)N[C@H](C(=O)OCC(=O)NC(=O)c2cccn2C)C(C)C)cc1	nt	nt	i	nt	nt	nt	nt	nt	nt
O=C(Nc1nnc(-c2ccncc2)o1)c1ccccc1	i	i	i	-8	i	1.1	nt	nt	nt
Cc1ccc(CN(C)C(=O)c2c(C)nn(-c3ccccc3)c2C)cc1	i	i	i	0	i	-0.39	i	i	i
CCOC(=O)C1=C(C)NC(C)=C(C(=O)OCC)C1/C=C/c1ccccc1OC	i	i	i	-1	i	0.7	nt	nt	nt
Cc1ccc(OC(C)C(=O)N2CCc3ccccc32)cc1 (stereo not drawn)	i	i	i	-4	i	0.56	nt	nt	nt
CCc1ccc(/C=C2\Oc3cc(OS(C)(=O)=O)ccc3C2=O)cc1	i	i	i	-5	i	0.23	nt	nt	nt
CCOc1cc(/C=C2\C(=O)N(CCc3ccc(OC)c(OC)c3)C(C)=C2C(=O)OC)ccc1O	i	i	i	-13	i	0.44	nt	nt	nt
CC(=O)c1cccc(NC(=O)c2cc(-c3ccncc3)nc3ccccc23)c1	nt	nt	i	nt	nt	nt	nt	nt	nt
Cc1c(C(=O)OCC(=O)c2c(N)n(CC(C)C)c(=O)n(C)c2=O)oc2ccccc12	i	i	i	-14	i	-1.2	i	i	i
COc1ccc(C=Nc2ccc3[nH]ncc3c2)c(O)c1	i	i	i	-8	i	-0.99	nt	nt	nt
Cc1ccc(COc2ccsc2-c2n[nH]c(=S)n2C)cc1	i	i	i	-15	i	-0.03	nt	nt	nt
Cc1ccc(C(=O)NCCOc2ccc(Cl)cc2)cc1	i	i	i	-1	i	0.7	nt	nt	nt
CN(C)c1nccc(N(Cc2ccccc2)Cc2ccccc2)c1C#N	i	i	i	-6	i	0.09	i	i	24%*
O=C(c1ccc(COc2ccccc2Br)cc1)N1CCCCCC1	i	i	i	-2	i	-0.86	nt	nt	nt
SMILES	KCNK9 block	KCNQ1 inh	KCNK3 inh	hERG rescue	KCNQ1 pot	Kir21 block	KCNK9 block conf	Kir21 sel	HEK293 Tl ctr
C[C@H](CO)N1C[C@H](C)[C@@H](CN(C)C)Oc2c(NS(=O)(=O)c3ccc(F)cc3)cccc2C1=O	nt	nt	i	nt	nt	nt	nt	nt	nt
COc1cccc(Nc2nc(-c3ccc4c(c3)OCCO4)cs2)c1	i	i	i	-8	i	-0.06	i	i	i
CC(C)c1ccc(S(=O)(=O)N2CCN(C(=O)Cc3ccsc3)CC2)cc1	i	i	i	-5	i	-2.2	nt	nt	nt
COc1ccc(CN(C)CC2CCCN(CCc3ccc(Cl)cc3)C2)cc1OC (stereo not drawn)	i	i	i	-5	i	-6.2	nt	nt	nt
COc1ccc(OC(=O)c2cccnc2)cc1	i	i	i	-11	i	-0.22	nt	nt	nt
COc1ccc(-c2cc(C)no2)cc1S(=O)(=O)N1CCCN(Cc2ccccc2Cl)C1	-16*	i	i	-7	i	-1.3	32%*	i	32%*
CN(Cc1ccc2ccccc2c1)C(=O)c1ccc(C(F)(F)F)cc1	i	i	i	-8	i	0.18	i	i	38%*
Cc1csc2nc(O)c(C(=O)NC3CCCCC3C)c(=O)n12 (stereo not drawn)	i	i	i	-3	i	0.07	nt	nt	nt
O=C1CCC[C@@H]2C[C@@]3(C[C@@H]4CCN1[C@H]24)Nc1cc(Cl)c(Cl)cc1NC3=NCc1ccccc1	nt	nt	i	nt	nt	nt	nt	nt	nt
Cc1ccc2c(c1C)C(=O)C(=O)N2	nt	nt	i	nt	nt	nt	nt	nt	nt
CCSc1nc2ccccc2n1C(=O)c1ccc(S(=O)(=O)N2CCCCCC2)cc1	i	i	i	-7	i	1.9	i	i	i
O=c1c(Cc2ccc(Cl)cc2)c(O)ccn1Cc1ccccc1	i	i	i	-7	i	-0.71	nt	nt	nt
Cc1nc(Nc2ccc(Cl)c(Cl)c2)sc1C(/C=C/c1ccc2c(c1)OCO2)=NNc1ccc([N+](=O)[O-])cc1[N+](=O)[O-]	nt	nt	i	nt	nt	nt	nt	nt	nt
CC1CNC(=S)N(c2ccc(F)cc2)C1=O (stereo not drawn)	nt	nt	i	nt	nt	nt	nt	nt	nt
Cc1ccc(NC2CCCN(C(=O)C3CCCC3)C2)cc1C (stereo not drawn)	i	i	i	-6	i	-2.4	i	i	i
CCOC(=O)c1cnc2c(OC)cccc2c1N1CCN(c2ccccc2OC)CC1	i	i	i	-14	i	0.56	nt	nt	nt
O=C(Nc1ccccc1)c1ccccc1OCc1cccc([N+](=O)[O-])c1	-12*	i	i	-11	i	0.34	i	i	28%*
